This note sets out measurements from ChEMBL document CHEMBL1143777, “Synthesis of some bioactive 2-bromo-5-methoxy-N'-[4-(aryl)-1,3-thiazol-2-yl]benzohydrazide derivatives” (2007).

Molecules are shown by their SMILES. In brackets after ≈: the same amount, converted by molar mass. A value given as a limit tells only on which side of the number the result lay.

Experiment [1] concerns Mus musculus. As to the kind of experiment: Analgesic activity against acetic acid-induced writhing in Swiss Albino mouse assessed as protection at 50 mg/kg, po. Format: functional. In short, it runs like this: (§1)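 Mice were dosed with the test agent or diclofenac sodium (2.5 mg/kg). One hour later, writhing was induced by ip injection of 0.6% acetic acid in distilled water at 10 ml/kg. Writhes were counted for 15 min right after the acetic acid injection, and percentage protection was calculated.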

The subject of the next experiment is Talaromyces marneffei. The experiment is described as follows: Antifungal activity against Penicillium marneffei by serial plate dilution method. Format: functional.
The next experiment has as its system Escherichia coli. As to the kind of experiment: Antibacterial activity against Escherichia coli by disc diffusion method. Type of experiment: functional.
In another experiment the test system is Staphylococcus aureus. The experiment is described as follows: Antibacterial activity against Staphylococcus aureus by disc diffusion method. Format: functional.
The next experiment relates to Trichophyton benhamiae. The experiment is described as follows: Antifungal activity against Trichophyton mentagrophytes by serial plate dilution method. Format: functional, Arthroderma benhamiae.
The subject of a further experiment is Aspergillus fumigatus. The experiment is described as follows: Antifungal activity against Aspergillus fumigatus by serial plate dilution method. Format: functional.
Another experiment relates to Aspergillus flavus. The experiment is described as follows: Antifungal activity against Aspergillus flavus by serial plate dilution method. Format: functional.
In a further experiment the test system is Pseudomonas aeruginosa. As to the kind of experiment: Antibacterial activity against Pseudomonas aeruginosa by disc diffusion method. Type of experiment: functional.
In another experiment the test system is SF-268. The experiment is described as follows: Antiproliferative activity against SF268 cells assessed as growth at 100 uM after 48 hrs. The following applies: Homo sapiens, SF-268, 48 h; read-out: Activity. Type of experiment: functional. In short, it runs like this: (§2)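 This was the NCI primary three-cell-line, one-dose screen (lung NCI-H, breast MCF-7, CNS SF-268). Cells were inoculated on preincubated microtiter plates, and the agent was added at a single concentration. Cultures were incubated for 48 h. The endpoint was determined with sulphorhodamine B protein staining, with negative growth values indicating cell kill.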

Experiment [2] can be described thus: Antiproliferative activity against NCI-H cells assessed as growth at 100 uM after 48 hrs. Format: functional. The note with it: Homo sapiens, read-out: Activity. In short, it runs like this: as §2
In another experiment the test system is Klebsiella pneumoniae. The experiment is described as follows: Antibacterial activity against Klebsiella pneumoniae by disc diffusion method. Format: functional.
The next experiment has as its system MCF7. The experiment is described as follows: Antiproliferative activity against MCF7 cells assessed as growth at 100 uM after 48 hrs. The note with it: Homo sapiens, MCF7, 48 h; read-out: Activity. Format: functional. Put shortly: as §2
In a further experiment the test system is RPMI-8226. As to the kind of experiment: Antiproliferative activity against RPMI8226 cells after 48 hrs. Type of experiment: functional. The note with it: Homo sapiens, RPMI-8226, 48 h. In short, it runs like this: (§3)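 This was the NCI 60-cell-line panel (lung, colon, melanoma, renal, ovarian, CNS, leukemia), with compounds tested over a five-dose range.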

A further experiment deals with MOLT-4. As to the kind of experiment: Antiproliferative activity against MOLT4 cells after 48 hrs. Type of experiment: functional. The following applies: Homo sapiens, MOLT-4, 48 h. Put shortly: as §3
For a further experiment, the system named is SR. The experiment is described as follows: Antiproliferative activity against SR cells after 48 hrs. Type of experiment: functional. The following applies: Homo sapiens. Put shortly:
as §3

Experiment [3] deals with Mus musculus. As to the kind of experiment: Analgesic activity against acetic acid-induced writhing in Swiss Albino mouse assessed as protection at 2.5 mg/kg, po. Format: functional. Put shortly: as §1
[4] abbreviates: read-out: LC50 (the source's name).

As for `COc1ccc(Br)c(C(=O)NNc2nc(-c3ccccc3)cs2)c1`, the Activity in the experiment with Mus musculus [1] came to 12.5%.

On to `COc1ccc(Br)c(C(=O)NNc2nc(-c3cc4ccccc4oc3=O)cs2)c1`, for which the results for the minimal inhibitory concentration (MIC) in the experiment with Talaromyces marneffei, against Escherichia coli and in the experiment on Staphylococcus aureus were 12.5 µg/mL (≈ 26.5 µM), 50 µg/mL (≈ 106 µM) and 50 µg/mL (≈ 106 µM), respectively. Besides, the Activity in the experiment with Mus musculus [1] is listed as 37.5%.

Turning to `CCC(C)n1ncn(-c2ccc(N3CCN(c4ccc(OC[C@H]5CO[C@](Cn6cncn6)(c6ccc(Cl)cc6Cl)O5)cc4)CC3)cc2)c1=O` (stereo not given in full) [ITRACONAZOLE], the minimal inhibitory concentration (MIC) in the experiment with Trichophyton benhamiae, against Talaromyces marneffei, against Aspergillus fumigatus and against Aspergillus flavus was below 16 µg/mL each time.

As to `COc1ccc(Br)c(C(=O)NNc2nc(-c3cc4cc(Br)ccc4oc3=O)cs2)c1`, the MIC was found to be 12.5 µg/mL (≈ 22.7 µM) against Trichophyton benhamiae, 12.5 µg/mL (≈ 22.7 µM) against Talaromyces marneffei, 10 µg/mL (≈ 18.1 µM) in the experiment on Aspergillus fumigatus and 50 µg/mL (≈ 90.7 µM) against Staphylococcus aureus. In the experiment on Mus musculus [1], the Activity was found to be 50%.

For the compound `COc1ccc(-c2csc(NNC(=O)c3cc(OC)ccc3Br)n2)cc1`, in the experiment on Mus musculus [1], the Activity was determined as 25%. For the same compound, the minimum inhibitory concentration (MIC) with Aspergillus fumigatus and against Pseudomonas aeruginosa was 50 µg/mL (≈ 115 µM) each time.

Consider `COc1ccc(Br)c(C(=O)NNc2nc(-c3ccc(O)c(O)c3)cs2)c1`, for which the growth at 100 µM worked out at 111% with SF-268, 101% in experiment [2] and 86% in the experiment with MCF7. Also, the MIC amounted to 50 µg/mL (≈ 115 µM) against Escherichia coli; 50 µg/mL (≈ 115 µM) in the experiment with Aspergillus fumigatus; 12.5 µg/mL (≈ 28.7 µM) against Klebsiella pneumoniae; 6.25 µg/mL (≈ 14.3 µM) against Pseudomonas aeruginosa; 50 µg/mL (≈ 115 µM) with Staphylococcus aureus; 12.5 µg/mL (≈ 28.7 µM) against Aspergillus flavus. Further, the Activity with Mus musculus [1] came to 12.5%.

With `COc1ccc(Br)c(C(=O)NNc2nc(-c3ccc(O)c(C(N)=O)c3)cs2)c1`, the growth at 100 µM came out at 55% in the experiment on SF-268, 17% in experiment [2] and 19% in the experiment on MCF7. Further, the MIC against Trichophyton benhamiae worked out at 12.5 µg/mL (≈ 27 µM); against Talaromyces marneffei it was 12.5 µg/mL (≈ 27 µM); in the experiment on Aspergillus fumigatus, 12.5 µg/mL (≈ 27 µM); against Klebsiella pneumoniae, 12.5 µg/mL (≈ 27 µM); in the experiment on Staphylococcus aureus it was 12.5 µg/mL (≈ 27 µM); in the experiment on Aspergillus flavus it was 60 µg/mL (≈ 130 µM). Further, the Activity with Mus musculus [1] turned out to be 56.25%. Further, the GI50 stood at 27.9 µM in the experiment with RPMI-8226, 22.6 µM with MOLT-4 and 29.8 µM with SR. In addition, the TGI is 92.5 µM in the experiment with RPMI-8226, 57 µM with MOLT-4 and at least 100 µM in the experiment with SR. For the same compound, the CC50 in the experiment with RPMI-8226 (setting [4]), in the experiment with MOLT-4 (setting [4]) and in the experiment with SR (setting [4]) was at least 100 µM each time.

Turning to `COc1ccc(Br)c(C(=O)NNc2nc(-c3ccc(Cl)cc3)cs2)c1`, the MIC in the experiment with Trichophyton benhamiae, in the experiment with Pseudomonas aeruginosa and against Aspergillus flavus was 50 µg/mL (≈ 114 µM) in each case. In addition, in the experiment with Mus musculus [1], the Activity was 43.75%.

For the compound `COc1ccc(Br)c(C(=O)NNc2nc(-c3ccnc(Cl)c3)cs2)c1`, the figures for the growth at 100 µM (with SF-268; in experiment [2]; in the experiment on MCF7) were 111%, 95% and 87%, respectively. Further, the minimal inhibitory concentration (MIC) in the experiment on Trichophyton benhamiae is 12.5 µg/mL (≈ 28.4 µM); against Talaromyces marneffei, 12.5 µg/mL (≈ 28.4 µM); in the experiment with Aspergillus fumigatus, 12.5 µg/mL (≈ 28.4 µM); with Klebsiella pneumoniae it was 50 µg/mL (≈ 114 µM); against Aspergillus flavus, 50 µg/mL (≈ 114 µM). Also, the Activity with Mus musculus [1] worked out at 37.5%.

On to `O=C([O-])Cc1ccccc1Nc1c(Cl)cccc1Cl.[Na+]` [DICLOFENAC SODIUM], for which the Activity with Mus musculus [3] is recorded as 62.5%.
